Hep lipid drop – inhibitors of hepatocyte lipid droplet formation, primary screen, imaging, high-throughput imaging, BODIPY stain; AML12 mouse hepatocytes, oleate lipid droplets; inhibition, % at 6.5 µM; actives 0.4% (n = 240,000); AID 1656, 2009;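 active = lipid droplet intensity inhibited by at least 50%, with more than 500 cells counted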
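System: AML12 hepatocytes (mouse). Probe or stimulus: oleic acid at 100 µM to induce lipid droplet formation. Times: overnight treatment with compound plus oleate. Detection: Image-based BODIPY and DAPI two-channel analysis. Evaluation: percent inhibition of filter-corrected integrated lipid droplet intensity per well.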
B2AR ag – beta2AR agonists driving receptor internalization, primary screen, cell-based, FAP fluorogen, flow cytometry; response, % (concentration not given with the values); actives 0.43% (n = 340,000); Am2.2-beta2AR cells; AID 504454, 2011;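 active = response above a set limit, near 3 SD of response in nonfluorescent compounds, cut at about 42% in these data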
GRK2 aptamer HTS – compounds blocking aptamer binding on GRK2 – biochemical, human GRK2, bead flow cytometry, HTS, primary screen; Beta-adrenergic receptor kinase 1 (Homo sapiens), P25098; FAM-aptamer displacement from GRK2; inhibition of aptamer binding, % at 10 µM; actives 0.59% (n = 330,000); AID 488847, 2010;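 active = inhibition of aptamer binding above 40%, roughly 3 SD of noise, on plates passing a quality check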;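 note: median bead fluorescence of bound FAM aptamer so fluorescent compounds give negative values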
H9c2 TAG inh – inhibitors of triacylglycerol accumulation, primary screen, cell-based, uHTS, fluorescence, H9c2. inhibition, % at 12.5 µM. H9c2 cells, Nile Red lipid (TAG) fluorescence; cells loaded with 200 µM oleic acid. actives 0.66% (n = 230,000). AID 651582, 2012;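 active = pattern-corrected inhibition of lipid staining of at least 50% with the nuclear-stain viability signal not falling by more than 50%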;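 note: 0% = DMSO wells and 100% = triacsin C control wells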
Arrestin-AP2 inh – inhibitors of beta-arrestin/AP2 binding, primary screen, biochemical, GPCR trafficking, flow cytometry; FITC-arrestin peptide / GST-AP2 beads; AP2 beta2 appendage carries R879A mutation; inhibition, % at 10 µM; actives 0.31% (n = 340,000);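 active = inhibition above a set limit, near 3 SD of compounds lacking own fluorescence, cut at about 54% in these data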;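 note: plate controls were DMSO wells for no effect and 5 µM unlabelled arrestin peptide for full effect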
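test system = AP2 appendage R879A on GSH beads | buffer or medium = PBS plus Tween 20 (0.05%) and BSA (0.1%) | incubation = 12 min plus 1 h, RT | detection = bead flow cytometry, FITC channel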
NTR1 agonist – agonists of human NTR1, primary screen, imaging, U2OS cells, beta-arrestin-GFP, high content; NTR1-U2OS beta-arrestin-GFP spot imaging, agonist mode; Neurotensin receptor type 1 (Homo sapiens), P30989; actives 0.17% (n = 330,000); activation, % at 20 µM;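 active = activation at or above 40% of the spot to cytoplasm intensity ratio, with at least 20 cells analyzed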;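 note: 0% = DMSO without peptide and 100% = 100 nM NTR1 peptide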
Target sequence (P30989 whole entry, looked up): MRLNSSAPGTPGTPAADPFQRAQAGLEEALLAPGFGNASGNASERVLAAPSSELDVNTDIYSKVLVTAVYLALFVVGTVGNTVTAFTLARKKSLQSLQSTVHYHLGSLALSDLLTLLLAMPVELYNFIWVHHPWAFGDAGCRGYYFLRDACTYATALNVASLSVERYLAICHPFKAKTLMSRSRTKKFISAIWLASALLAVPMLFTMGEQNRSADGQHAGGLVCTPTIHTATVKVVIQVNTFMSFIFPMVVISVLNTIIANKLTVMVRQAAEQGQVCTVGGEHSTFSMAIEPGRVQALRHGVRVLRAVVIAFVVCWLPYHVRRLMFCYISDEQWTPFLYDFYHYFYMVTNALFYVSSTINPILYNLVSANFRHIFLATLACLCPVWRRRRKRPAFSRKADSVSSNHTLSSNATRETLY
Lipid drop inh – hepatocyte lipid droplet accumulation inhibitors, confirmation, imaging, AML12 mouse hepatocytes, single concentration, high-content; AID 463183, 2010; BODIPY lipid droplet imaging; droplets induced with 100 µM oleic acid; shares compounds with Hep lipid drop; actives 65% (n = 870); inhibition, % at 5.2 µM;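 active = inhibition of lipid droplet metric at least 50%, with more than 300 cells in each of four replicates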;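 note: plate controls were DMSO with oleic acid for no effect and 5 µM Triacsin-C for full effect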
AML12 tox img – AML12 hepatocyte cytotoxicity, counter-screen for hepatic lipid droplet formation project, imaging, DAPI nuclear morphology imaging. shares compounds with Hep lipid drop. AML12 mouse hepatocytes; hits give high values; cells fed 100 µM oleate overnight. z-score at 5 µM. actives 3% (n = 870); in the data active = z-score above about 6.3;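 note: compound exposure lasted overnight at 37 °C before fixation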
AML12 tox ATP – AML12 hepatocyte cytotoxicity, confirmation, cytotoxicity control for hepatic lipid droplet formation project, cell-based, single concentration | shares compounds with Hep lipid drop | cytotoxicity, % at 50 µM | AML12 mouse hepatocyte viability, ATP luminescence; cells loaded with 100 µM oleic acid | 530 tested, under 10 active | AID 463219, 2010;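 active = cytotoxicity above 50% in each of four replicates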;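 note: compound exposure lasted overnight at 37 °C before the ATP read; 0% = DMSO-treated cells and 100% = wells with no cells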
An asterisk follows results filed as active; / = no result given. Rows were chosen to be rich in hits. Some 2% of all compounds tested hit in one or more screens of this group.

SMILES	Hep lipid drop	B2AR ag	GRK2 aptamer HTS	H9c2 TAG inh	Arrestin-AP2 inh	NTR1 agonist	Lipid drop inh	AML12 tox img	AML12 tox ATP
O=S(=O)(c1ccccc1)N1CCN(C(=S)Nc2ccc(Br)cc2)CC1	-2	0	0	15	-2	1	/	/	/
Cc1ccc([N+](=O)[O-])c(NC2OC(CO)C(O)C2O)c1 (configuration not stated)	5	2	0	-6	3	-1	/	/	/
COCCn1c(SCC(=O)NCc2ccco2)nnc1C(C)C	-4	1	0	-9	-6	-3	/	/	/
CCOc1ccc(CCNC(=O)CCS(=O)(=O)c2ccc(OC)cc2)cc1OCC	84*	2	16	/	2	-2	97*	-0.44	10
CCc1cccc(NC(=O)c2ccc3c(=O)n4c(nc3c2)CCCCC4)c1	-18	-1	8	9	3	10	/	/	/
C=CCOc1ccc(/C=C/C(=O)OCc2csc(CC(=O)Nc3ccccc3C)n2)cc1	/	2	0	23	-3	6	/	/	/
COc1ccc(C)cc1NC(=O)CCC(=O)Nc1ccc2nc(N3CCN(C)CC3)cc(C)c2c1	105*	/	0	/	/	0	104*	0.15	-5
CCCCOc1ccc(/C=C/C(=O)OCC(=O)c2c(N)n(C)c(=O)n(C)c2=O)cc1OCC	52*	0	0	8	-26	2	67*	-0.41	-2
CCOc1ccccc1NC(=O)N1CCCC1C(=O)NCc1cccs1 (configuration not stated)	74*	0	0	/	-1	2	94*	0.2	10
CCCS(=O)(=O)NC(=O)C1(C)CCCN(C(=O)CCc2cccs2)C1 (configuration not stated)	/	/	/	9	/	/	/	/	/
Cc1c(Cl)cnc(NC(=O)CSc2n[nH]c(N)n2)c1Cl	/	-8	4	14	-3	0	/	/	/
CCOc1ccc(NC(=O)CN(C)C(=O)c2ccc(C)c(S(=O)(=O)N3CCCCC3)c2)cc1OCC	63*	-11	3	27	-10	0	63*	0.13	14
O=c1[nH]c(=O)n(Cc2ccccc2)c2nc(-c3ccc(Oc4ccc(F)cc4)c([N+](=O)[O-])c3)n(CCO)c12	64*	-5	0	/	8	9	71*	1.1	1
CCCCCCCCNCCS(=O)(=O)NN1CCOCC1	/	-4	0	-11	-5	3	/	/	/
Cc1ccccc1N1CCN(C(=S)c2ccc(-c3ccc([N+](=O)[O-])cc3)o2)CC1	86*	-3	17	14	2	2	69*	-0.28	/
O=c1[nH]c(CSc2nnc(-c3ccccc3)n2-c2ccccc2)nc2ccccc12	62*	-1	0	13	4	2	11	-0.27	/
CCOc1ccccc1NC(=O)CCCNC(=O)Cn1cnc2sc(C)c(C)c2c1=O	59*	-20	/	/	5	0	64	-0.053	9
COc1ccc2nc(NC(=O)c3ccc([N+](=O)[O-])o3)sc2c1	-8	-2	7	/	-6	2	/	/	/
O=C(CSCC(=O)N1CCCCC1)Nc1nc(-c2ccccc2)c(-c2ccccc2)s1	89*	-1	1	36	2	15	104*	-0.91	-2
CCOC(=O)c1c(C)[nH]c(C)c1S(=O)(=O)N1CCCCC1	-8	4	2	/	-5	0	/	/	/
CCOc1ccc(CN(C)C(=O)CNC(=O)c2ccc3ccccc3c2)cc1OC	88*	0	1	/	35	0	107*	-0.23	21
CCC(Sc1nc2ccsc2c(=O)n1-c1ccc(Cl)c(C)c1)C(=O)NCc1ccco1 (configuration not stated)	54*	1	1	/	4	15	64*	0.076	/
O=C(OCCOc1ccccc1)c1cc(S(=O)(=O)N2CCOCC2)c(Cl)cc1Cl	/	/	/	-8	/	/	/	/	/
Cc1cnc(C2OCCO2)c2cccc([N+](=O)[O-])c12	/	/	/	5	/	/	/	/	/
COc1ccccc1N1N=C(c2ccc([N+](=O)[O-])cc2)CC1c1ccccc1 (configuration not stated)	67*	-13	0	/	-28	3	110*	-0.96	9
SMILES	Hep lipid drop	B2AR ag	GRK2 aptamer HTS	H9c2 TAG inh	Arrestin-AP2 inh	NTR1 agonist	Lipid drop inh	AML12 tox img	AML12 tox ATP
CCOc1ccc(CCNC(=O)COC(=O)c2ccc(OC)c(OC)c2OC)cc1OCC	77*	5	2	40	-10	2	109*	-0.68	10
O=C(NCCC1=CCCCC1)C1CCN(S(=O)(=O)c2ccccc2)CC1	-13	0	0	-4	6	2	/	/	/
COc1cccc(N=Nc2c(C)[nH]n(-c3ccccc3)c2=O)c1	51*	-3	1	/	5	5	103*	-0.7	12
CCN1CCN(c2cc(C(C)C)nc3c(-c4ccccc4)c(C)nn23)CC1	55*	-3	0	45	1	4	50	-0.31	/
CC1CCc2c(sc(NC(=O)c3c([N+](=O)[O-])cnn3C)c2C(N)=O)C1 (configuration not stated)	4	-7	2	7	-12	-1	/	/	/
CCOc1ccc(N2CC(C(=O)Nc3ccccc3OC)CC2=O)cc1 (configuration not stated)	-1	-2	0	-4	14	0	/	/	/
COc1cccc(NC(=S)NNC(=O)CCn2cc([N+](=O)[O-])cn2)c1	-1	4	3	/	13	1	/	/	/
CN(Cc1cnn(C)c1)C(=O)C1CCC(=O)N(Cc2ccc(Cl)cc2)C1 (configuration not stated)	-74	5	0	-2	-2	1	/	/	/
O=C(COC(=O)CN1C(=O)NC2(CCCC2)C1=O)Nc1c(Cl)cccc1C(F)(F)F	/	-2	4	-8	4	-1	/	/	/
COc1cc2oc3ccc(C#Cc4ccc(N)cc4)cc3c(=O)c2cc1OC	/	17	2	26	6	/	/	/	/

Compound activity deposited in PubChem BioAssay by several laboratories.
